Columns and labels:
ATM = ATM (Homo sapiens, UniProt Q13315); assay: In vitro ATM inhibition assay; assay type: biochemical; settings: recombinant human ATM, p53 substrate, HTRF
[1] = In vivo antitumor assay, body weight of mice; design: species or system nu/nu mice; settings: NTERA-2 cL.D1 xenograft, nude mice, 10 mg/kg daily intraperitoneal, 15 days
Method in brief: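 Male nu/nu mice aged 4–6 weeks received subcutaneous NTERA-2 cL.D1 cells (1×10⁷ in PBS). Once tumors reached 90–120 mm³, mice were randomized into four groups: vehicle, two reference inhibitors, or test compound, each at 10 mg/kg by daily intraperitoneal injection. Body weight and caliper tumor volume were recorded every 3 days for 15 days. n = 6 per group; mean ± SD.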

HDAC2 = HDAC2 (Homo sapiens, UniProt Q92769); assay: In vitro HDAC2 inhibition assay; assay type: biochemical; settings: recombinant human HDAC2, Boc-Lys(acetyl)-AMC
Chain of HDAC2 (Q92769 whole entry): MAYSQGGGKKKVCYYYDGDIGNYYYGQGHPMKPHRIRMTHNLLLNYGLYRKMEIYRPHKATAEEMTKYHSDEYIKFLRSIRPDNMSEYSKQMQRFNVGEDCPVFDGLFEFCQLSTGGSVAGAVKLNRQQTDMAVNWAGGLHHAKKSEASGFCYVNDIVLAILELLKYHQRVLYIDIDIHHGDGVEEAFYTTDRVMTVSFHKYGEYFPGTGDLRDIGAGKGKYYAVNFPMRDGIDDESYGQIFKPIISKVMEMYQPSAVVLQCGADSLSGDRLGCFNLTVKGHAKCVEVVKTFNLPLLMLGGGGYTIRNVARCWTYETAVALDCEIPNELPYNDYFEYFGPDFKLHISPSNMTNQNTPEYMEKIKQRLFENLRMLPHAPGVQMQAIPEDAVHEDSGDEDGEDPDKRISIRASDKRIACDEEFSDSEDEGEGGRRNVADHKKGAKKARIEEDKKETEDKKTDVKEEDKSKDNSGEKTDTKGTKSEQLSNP

Chain of ATM (Q13315 whole entry): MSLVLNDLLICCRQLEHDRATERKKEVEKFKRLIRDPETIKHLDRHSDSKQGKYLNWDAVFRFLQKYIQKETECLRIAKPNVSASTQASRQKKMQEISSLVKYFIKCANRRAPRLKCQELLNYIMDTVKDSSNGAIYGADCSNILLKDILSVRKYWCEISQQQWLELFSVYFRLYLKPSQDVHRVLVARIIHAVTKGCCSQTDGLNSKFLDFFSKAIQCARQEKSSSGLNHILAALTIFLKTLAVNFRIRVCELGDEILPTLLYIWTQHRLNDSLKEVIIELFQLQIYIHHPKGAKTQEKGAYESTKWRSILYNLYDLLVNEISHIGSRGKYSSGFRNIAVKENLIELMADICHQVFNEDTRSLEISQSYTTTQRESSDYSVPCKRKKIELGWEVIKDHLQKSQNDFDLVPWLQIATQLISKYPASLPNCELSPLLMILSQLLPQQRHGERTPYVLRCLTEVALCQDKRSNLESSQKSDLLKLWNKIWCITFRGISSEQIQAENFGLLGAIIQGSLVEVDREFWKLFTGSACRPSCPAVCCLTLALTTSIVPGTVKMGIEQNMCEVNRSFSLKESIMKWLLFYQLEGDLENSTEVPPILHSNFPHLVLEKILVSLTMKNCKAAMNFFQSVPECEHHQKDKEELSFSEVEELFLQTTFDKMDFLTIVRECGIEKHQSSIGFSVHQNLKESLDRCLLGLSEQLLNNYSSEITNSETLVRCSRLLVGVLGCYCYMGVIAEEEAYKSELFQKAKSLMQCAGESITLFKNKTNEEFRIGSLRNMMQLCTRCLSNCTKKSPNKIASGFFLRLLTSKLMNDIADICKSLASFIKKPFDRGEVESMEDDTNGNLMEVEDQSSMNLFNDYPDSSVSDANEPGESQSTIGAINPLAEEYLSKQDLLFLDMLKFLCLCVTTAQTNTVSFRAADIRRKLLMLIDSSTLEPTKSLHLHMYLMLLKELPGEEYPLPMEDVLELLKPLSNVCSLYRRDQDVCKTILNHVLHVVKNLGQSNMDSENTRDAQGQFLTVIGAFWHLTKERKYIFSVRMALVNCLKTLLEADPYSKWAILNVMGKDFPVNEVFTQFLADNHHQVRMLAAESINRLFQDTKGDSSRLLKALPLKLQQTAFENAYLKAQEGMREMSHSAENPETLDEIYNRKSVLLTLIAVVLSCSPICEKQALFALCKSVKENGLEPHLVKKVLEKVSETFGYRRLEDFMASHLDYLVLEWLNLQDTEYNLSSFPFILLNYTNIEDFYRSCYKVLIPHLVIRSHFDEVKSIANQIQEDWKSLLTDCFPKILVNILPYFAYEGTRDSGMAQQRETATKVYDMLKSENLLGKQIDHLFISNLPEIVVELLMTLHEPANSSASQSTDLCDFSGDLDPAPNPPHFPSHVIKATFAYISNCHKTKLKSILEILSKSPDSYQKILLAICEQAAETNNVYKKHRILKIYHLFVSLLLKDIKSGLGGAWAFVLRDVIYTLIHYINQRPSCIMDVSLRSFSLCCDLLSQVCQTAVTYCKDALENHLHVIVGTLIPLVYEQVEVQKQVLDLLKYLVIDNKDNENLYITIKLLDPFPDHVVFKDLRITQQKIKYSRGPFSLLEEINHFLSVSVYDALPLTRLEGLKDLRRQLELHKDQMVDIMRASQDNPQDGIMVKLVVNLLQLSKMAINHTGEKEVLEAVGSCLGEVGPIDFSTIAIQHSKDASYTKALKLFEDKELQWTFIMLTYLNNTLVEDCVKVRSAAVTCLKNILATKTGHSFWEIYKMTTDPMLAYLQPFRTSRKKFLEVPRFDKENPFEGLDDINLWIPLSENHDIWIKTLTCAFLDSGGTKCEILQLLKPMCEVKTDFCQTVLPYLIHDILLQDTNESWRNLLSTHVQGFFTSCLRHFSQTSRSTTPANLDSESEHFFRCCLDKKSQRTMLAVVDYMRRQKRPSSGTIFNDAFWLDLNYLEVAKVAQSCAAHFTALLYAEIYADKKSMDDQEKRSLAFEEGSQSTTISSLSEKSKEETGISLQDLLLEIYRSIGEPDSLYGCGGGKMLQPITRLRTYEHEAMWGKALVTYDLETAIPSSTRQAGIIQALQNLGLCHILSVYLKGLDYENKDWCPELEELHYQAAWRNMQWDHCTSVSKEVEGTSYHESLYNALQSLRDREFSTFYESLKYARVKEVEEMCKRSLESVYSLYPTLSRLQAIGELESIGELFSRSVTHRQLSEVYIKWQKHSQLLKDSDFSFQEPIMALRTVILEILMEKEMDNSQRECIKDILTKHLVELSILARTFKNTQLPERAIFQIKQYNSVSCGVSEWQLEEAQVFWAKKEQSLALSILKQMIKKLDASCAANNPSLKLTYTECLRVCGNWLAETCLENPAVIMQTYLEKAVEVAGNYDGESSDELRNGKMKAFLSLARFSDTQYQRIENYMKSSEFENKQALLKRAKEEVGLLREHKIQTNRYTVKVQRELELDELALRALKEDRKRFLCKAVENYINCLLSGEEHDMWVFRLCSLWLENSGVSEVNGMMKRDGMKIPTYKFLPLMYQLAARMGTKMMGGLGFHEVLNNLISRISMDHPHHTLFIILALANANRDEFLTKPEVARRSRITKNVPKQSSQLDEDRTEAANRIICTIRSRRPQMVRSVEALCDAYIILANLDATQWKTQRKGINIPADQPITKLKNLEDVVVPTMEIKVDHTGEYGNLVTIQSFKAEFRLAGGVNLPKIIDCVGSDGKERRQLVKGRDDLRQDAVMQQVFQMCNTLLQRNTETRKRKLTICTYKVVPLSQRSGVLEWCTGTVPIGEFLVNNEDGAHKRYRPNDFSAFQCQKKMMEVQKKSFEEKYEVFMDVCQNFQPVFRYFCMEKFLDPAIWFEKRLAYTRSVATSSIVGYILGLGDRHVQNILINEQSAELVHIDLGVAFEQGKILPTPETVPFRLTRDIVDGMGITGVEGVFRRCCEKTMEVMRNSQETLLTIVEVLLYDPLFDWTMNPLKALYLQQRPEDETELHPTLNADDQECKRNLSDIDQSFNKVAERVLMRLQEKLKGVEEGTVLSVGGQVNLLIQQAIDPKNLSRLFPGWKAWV

Row | ATM (IC50, nM) (ATM) | ATM (IC50, nM) (ATM; listed as vorinostat) | HDAC2 (IC50, nM) (HDAC2) | HDAC2 (IC50, nM) (HDAC2; listed as lartesertib) | SMILES | body weight of mice [1]
1 | no inhibition | did not affect | – | – | O=C(CCCCCCC(=O)Nc1ccccc1)NO [Vorinostat] | slight decrease
2 | – | – | no inhibition | no inhibitory effect | COc1cc2ncc3c(c2cc1-c1cn(C)nc1C)n(-c1c(F)cncc1OC)c(=O)n3C [Lartesertib] | –

Reference: publication PMC11585990 (Drug Design, Development and Therapy, 2024)
